From ChEMBL document CHEMBL5257020, “Discovery of a 9-mer Cationic Peptide (LTX-315) as a Potential First in Class Oncolytic Peptide” (J Med Chem, 2016)
Where a SMILES comes first, the peptide text is derived from it. [ ]: non-standard residue; d: D form. ξ: configuration not given here. ξBip = NC(Cc1ccc(-c2ccccc2)cc1)C(=O)O; ξDip = NC(C(=O)O)C(c1ccccc1)c1ccccc1

What was measured:
Ramos = test: Cytotoxicity against human Ramos cells assessed as inhibition of cell proliferation incubated for 4 hrs by MTS assay; type: functional, cell-based
Procedure, shortened: (§1)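 Cells grown in RPMI-1640 with 2 mM L-glutamine and 10% FBS, plated, then held 24 h at 37 °C. Adherent lines washed once in FBS-free medium. Cells exposed 4 h at 37 °C, 5% CO2 in FBS-free medium to 10 concentrations (1/4 steps, 400 μM top). 1% Triton X-100 served as positive control. MTS/PMS added for 2 h, then OD 490 nm read. IC50 from semilog curves; three independent experiments, quadruplicate wells.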

Raji = test: Cytotoxicity against human Raji cells assessed as inhibition of cell proliferation incubated for 4 hrs by MTS assay; type: functional, cell-based; procedure, shortened: as §1
[1] = Cytotoxicity against human MINO cells assessed as inhibition of cell proliferation incubated for 4 hrs by MTS assay; type: functional, cell-based; procedure, shortened: as §1
KARPAS-299 = test: Cytotoxicity against human KARPAS-299 cells assessed as inhibition of cell proliferation incubated for 4 hrs by MTS assay; type: functional, cell-based; settings: KARPAS-299, 4 h; procedure, shortened: as §1
CCRF-CEM = test: Cytotoxicity against human CCRF-CEM cells assessed as inhibition of cell proliferation incubated for 4 hrs by MTS assay; type: functional, cell-based; procedure, shortened: as §1
[2] = Cytotoxicity against mouse AT84 cells assessed as inhibition of cell proliferation incubated for 4 hrs by MTT assay; type: functional, cell-based; settings: AT84, 4 h
HL60/ADR = test: Cytotoxicity against human HL60/ADR cells assessed as inhibition of cell proliferation incubated for 4 hrs by MTS assay; type: functional, cell-based; procedure, shortened: as §1
IGROV-1 = test: Cytotoxicity against human IGROV-1 cells assessed as inhibition of cell proliferation incubated for 4 hrs by MTS assay; type: functional, cell-based; settings: IGROV-1, 4 h; procedure, shortened: as §1
K562 = test: Cytotoxicity in imatinib resistant human K562 cells assessed as inhibition of cell proliferation incubated for 4 hrs by MTS assay; type: functional, cell-based; settings: K562, 4 h
Procedure, shortened: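 Oncodesign panel MTS/PMS assay. Cells in RPMI-1640 + 10% FBS. After 24 h pre-plating, adherent lines washed in FBS-free medium. Cells exposed 4 h at 37 °C in FBS-free medium to 10 concentrations, 1/4 dilutions from 400 μM top. Triton X-100 (1% final) positive control. MTS/PMS added, 2 h, OD 490 nm. IC50 from semilog curves. Three independent experiments, quadruplicate wells.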

Daudi = test: Cytotoxicity against human Daudi cells assessed as inhibition of cell proliferation incubated for 4 hrs by MTS assay; type: functional, cell-based; procedure, shortened: as §1
Toledo = test: Cytotoxicity against human Toledo cells assessed as inhibition of cell proliferation incubated for 4 hrs by MTS assay; type: functional, cell-based; procedure, shortened: as §1
U-937 = test: Cytotoxicity against human U-937 cells assessed as inhibition of cell proliferation incubated for 4 hrs by MTS assay; type: functional, cell-based; settings: U-937, 4 h; procedure, shortened: as §1
RPMI-8226 = test: Cytotoxicity against human RPMI-8226 cells assessed as inhibition of cell proliferation incubated for 4 hrs by MTS assay; type: functional, cell-based; settings: RPMI-8226, 4 h; procedure, shortened: as §1
SH-SY5Y = test: Cytotoxicity against human SH-SY5Y cells assessed as inhibition of cell proliferation incubated for 4 hrs by MTS assay; type: functional, cell-based; procedure, shortened: as §1
SK-N-AS = test: Cytotoxicity against human SK-N-AS cells assessed as inhibition of cell proliferation incubated for 4 hrs by MTS assay; type: functional, cell-based; procedure, shortened: as §1
MDA-MB-435S = test: Cytotoxicity against human MDA-MB-435S cells assessed as inhibition of cell proliferation incubated for 4 hrs by MTS assay; type: functional, cell-based; procedure, shortened: as §1
T47D = test: Cytotoxicity against human T47D cells assessed as inhibition of cell proliferation incubated for 4 hrs by MTS assay; type: functional, cell-based; procedure, shortened: as §1
HCT-15 = test: Cytotoxicity against human HCT-15 cells assessed as inhibition of cell proliferation incubated for 4 hrs by MTS assay; type: functional, cell-based; settings: HCT-15, 4 h; procedure, shortened: as §1
HT-29 = test: Cytotoxicity against human HT-29 cells assessed as inhibition of cell proliferation incubated for 4 hrs by MTS assay; type: functional, cell-based; settings: HT-29, 4 h; procedure, shortened: as §1
[3] = Cytotoxicity against human HUVEC-C cells assessed as inhibition of cell proliferation incubated for 4 hrs by MTS assay; type: toxicity, cell-based; procedure, shortened: as §1
786-0 = test: Cytotoxicity against human 786-0 cells assessed as inhibition of cell proliferation incubated for 4 hrs by MTS assay; type: functional, cell-based; settings: 786-0, 4 h; procedure, shortened: as §1
A498 = test: Cytotoxicity against human A498 cells assessed as inhibition of cell proliferation incubated for 4 hrs by MTS assay; type: functional, cell-based; settings: A498, 4 h; procedure, shortened: as §1
HepG2 = test: Cytotoxicity against human HepG2 cells assessed as inhibition of cell proliferation incubated for 4 hrs by MTS assay; type: functional, cell-based; settings: HepG2, 4 h; procedure, shortened: as §1
SK-HEP1 = test: Cytotoxicity against human SK-HEP1 cells assessed as inhibition of cell proliferation incubated for 4 hrs by MTS assay; type: functional, cell-based; settings: SK-HEP1, 4 h; procedure, shortened: as §1
A549 = test: Cytotoxicity against human A549 cells assessed as inhibition of cell proliferation incubated for 4 hrs by MTS assay; type: functional, cell-based; settings: A549, 4 h; procedure, shortened: as §1
Calu-6 = test: Cytotoxicity against human Calu-6 cells assessed as inhibition of cell proliferation incubated for 4 hrs by MTS assay; type: functional, cell-based; settings: Calu-6, 4 h; procedure, shortened: as §1
[4] = Cytotoxicity against human MRC5 cells assessed as inhibition of cell proliferation incubated for 4 hrs by MTS assay; type: toxicity, cell-based; procedure, shortened: as §1
NCI-H460 = test: Cytotoxicity against human NCI-H460 cells assessed as inhibition of cell proliferation incubated for 4 hrs by MTS assay; type: functional, cell-based; settings: NCI-H460, 4 h; procedure, shortened: as §1
OVCAR-3 = test: Cytotoxicity against human OVCAR-3 cells assessed as inhibition of cell proliferation incubated for 4 hrs by MTS assay; type: functional, cell-based; settings: OVCAR-3, 4 h; procedure, shortened: as §1
SK-OV-3 = test: Cytotoxicity against human SK-OV-3 cells assessed as inhibition of cell proliferation incubated for 4 hrs by MTS assay; type: functional, cell-based; settings: SK-OV-3, 4 h; procedure, shortened: as §1
BXPC-3 = test: Cytotoxicity against human BXPC-3 cells assessed as inhibition of cell proliferation incubated for 4 hrs by MTS assay; type: functional, cell-based; settings: BXPC-3, 4 h; procedure, shortened: as §1
PANC-1 = test: Cytotoxicity against human PANC-1 cells assessed as inhibition of cell proliferation incubated for 4 hrs by MTS assay; type: functional, cell-based; settings: PANC-1, 4 h; procedure, shortened: as §1
PC-3 = test: Cytotoxicity against human PC-3 cells assessed as inhibition of cell proliferation incubated for 4 hrs by MTS assay; type: functional, cell-based; settings: PC-3, 4 h; procedure, shortened: as §1
A-431 = test: Cytotoxicity against human A-431 cells assessed as inhibition of cell proliferation incubated for 4 hrs by MTS assay; type: functional, cell-based; settings: A-431, 4 h; procedure, shortened: as §1
Malme-3M = test: Cytotoxicity against human Malme-3M cells assessed as inhibition of cell proliferation incubated for 4 hrs by MTS assay; type: functional, cell-based; procedure, shortened: as §1
SK-MEL-2 = test: Cytotoxicity against human SK-MEL-2 cells assessed as inhibition of cell proliferation incubated for 4 hrs by MTS assay; type: functional, cell-based; settings: SK-MEL-2, 4 h; procedure, shortened: as §1
[5] = Cytotoxicity against human Hs 445 cells assessed as inhibition of cell proliferation incubated for 4 hrs by MTS assay; type: functional, cell-based; settings: Hs 445, 4 h; procedure, shortened: as §1
[6] = Cytotoxicity against human U-87 MG cells assessed as inhibition of cell proliferation incubated for 4 hrs by MTS assay; type: functional, cell-based, U-87MG ATCC; procedure, shortened: as §1
COLO 205 = test: Cytotoxicity against human COLO 205 cells assessed as inhibition of cell proliferation incubated for 4 hrs by MTS assay; type: functional, cell-based; settings: COLO 205, 4 h; procedure, shortened: as §1

SMILES	IC50 (Ramos) [µM]	IC50 (Raji) [µM]	IC50 [1] [µM]	IC50 (KARPAS-299) [µM]	IC50 (CCRF-CEM) [µM]	IC50 [2] [µM]	IC50 (HL60/ADR) [µM]	IC50 (IGROV-1) [µM]	IC50 (K562) [µM]	IC50 (Daudi) [µM]	IC50 (Toledo) [µM]	IC50 (U-937) [µM]	IC50 (RPMI-8226) [µM]	IC50 (SH-SY5Y) [µM]	IC50 (SK-N-AS) [µM]	IC50 (MDA-MB-435S) [µM]	IC50 (T47D) [µM]	IC50 (HCT-15) [µM]	IC50 (HT-29) [µM]	IC50 at 4 h [3] [µM]	further results
NCCCC[C@H](NC(=O)[C@H](Cc1c[nH]c2ccccc12)NC(=O)[C@H](Cc1c[nH]c2ccccc12)NC(=O)[C@H](CCCCN)NC(=O)[C@H](CCCCN)NC(=O)[C@H](Cc1c[nH]c2ccccc12)NC(=O)C(Cc1ccc(-c2ccccc2)cc1)NC(=O)[C@H](CCCCN)NC(=O)[C@@H](N)CCCCN)C(N)=O (stereo partly drawn) (H-KK[ξBip]WKKWWK-NH2)	3.2	16.1	8.4	10	7.6	17.7	7	13.4	7.9	6.6	5.2	3.8	4	7.8	6.1	11.4	4.2	13.9	10.5	37.9	IC50 (786-0): 16.8 µM; IC50 (A498): 7.9 µM; IC50 (HepG2): 14.8 µM; IC50 (SK-HEP1): 12.6 µM; IC50 (A549): 10.3 µM; IC50 (Calu-6): 6.1 µM; IC50 at 4 h [4]: 30.9 µM; IC50 (NCI-H460): 11.2 µM; IC50 (OVCAR-3): 14.3 µM; IC50 (SK-OV-3): 17.7 µM; IC50 (BXPC-3): 8.9 µM; IC50 (PANC-1): 10.8 µM; IC50 (PC-3): 9.3 µM; IC50 (A-431): 7.2 µM; IC50 (Malme-3M): 8.9 µM; IC50 (SK-MEL-2): 13.4 µM; IC50 [5]: 4.2 µM; IC50 [6]: 18.5 µM; IC50 (COLO 205): 4.9 µM
N=C(N)NCCC[C@H](NC(=O)[C@H](Cc1c[nH]c2ccccc12)NC(=O)[C@H](Cc1c[nH]c2ccccc12)NC(=O)[C@H](CCCNC(=N)N)NC(=O)[C@H](CCCNC(=N)N)NC(=O)C(NC(=O)[C@H](Cc1c[nH]c2ccccc12)NC(=O)[C@H](CCCNC(=N)N)NC(=O)[C@@H](N)CCCNC(=N)N)C(c1ccccc1)c1ccccc1)C(N)=O (stereo partly drawn) (H-RRW[ξDip]RRWWR-NH2)	2.8	11.3	5.2	8.2	5.6	11.3	6	11.1	7.7	4.7	3	2.6	4.1	5.4	6.9	8	3.5	7.5	11.5	19.4	IC50 (786-0): 7.5 µM; IC50 (A498): 5.7 µM; IC50 (HepG2): 16.6 µM; IC50 (SK-HEP1): 6.3 µM; IC50 (A549): 7.3 µM; IC50 (Calu-6): 5.8 µM; IC50 at 4 h [4]: 14.6 µM; IC50 (NCI-H460): 9.3 µM; IC50 (OVCAR-3): 8.4 µM; IC50 (SK-OV-3): 7.4 µM; IC50 (BXPC-3): 6.2 µM; IC50 (PANC-1): 12.5 µM; IC50 (PC-3): 9.8 µM; IC50 (A-431): 5.5 µM; IC50 (Malme-3M): 10.4 µM; IC50 (SK-MEL-2): 10.6 µM; IC50 [5]: 2.2 µM; IC50 [6]: 13.1 µM; IC50 (COLO 205): 6.7 µM
